According to ChEMBL document CHEMBL3526089, “Selective mechanism-based inactivation of CYP3A4 by CYP3cide (PF-04981517) and its utility as an in vitro tool for delineating the relative roles of CYP3A4 versus CYP3A5 in the metabolism of drugs” (Drug Metab Dispos, 2012):

Legend:
Assay type in all cases: ADME
Details in all cases: recombinant enzyme
Cytochrome P450 3A5 [1] = biological target: T1, Cytochrome P450 3A5 (Homo sapiens, UniProt P20815); experiment: Drug level assessed as human recombinant CYP3A5 in presence of human P450 oxidoreductase and b5-mediated drug metabolism treated with 10 uM of PF-04981517 by HPLC-MS analysis in presence of NADPH
T1 sequence (P20815 whole entry): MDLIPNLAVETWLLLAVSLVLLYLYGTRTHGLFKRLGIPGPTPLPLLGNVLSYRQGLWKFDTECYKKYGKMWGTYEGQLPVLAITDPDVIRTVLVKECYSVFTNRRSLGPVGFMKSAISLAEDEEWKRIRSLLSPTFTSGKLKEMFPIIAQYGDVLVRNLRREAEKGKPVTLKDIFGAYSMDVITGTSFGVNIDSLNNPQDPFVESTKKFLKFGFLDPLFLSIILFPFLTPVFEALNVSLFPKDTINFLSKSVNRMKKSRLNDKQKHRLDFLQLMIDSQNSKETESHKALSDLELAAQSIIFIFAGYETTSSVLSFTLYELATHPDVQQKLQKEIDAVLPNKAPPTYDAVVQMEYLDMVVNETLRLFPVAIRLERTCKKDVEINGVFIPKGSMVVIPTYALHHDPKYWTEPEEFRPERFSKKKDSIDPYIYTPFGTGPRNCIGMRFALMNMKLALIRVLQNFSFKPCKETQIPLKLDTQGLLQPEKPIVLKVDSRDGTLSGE
Procedure, shortened: (§1)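 Recombinant CYP3A4 or CYP3A5 (50 pmol/ml final) added, without preincubation, to 10 µM CYP3cide with NADPH (final 1 mM) in 100 mM phosphate pH 7.4. Trapping incubations also held 200 µM KCN or 5 mM GSH (final). Incubated 1 h at 37°C, quenched with acetonitrile, dried, reconstituted. Metabolites analysed by LC/Orbitrap ESI-MS.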

Cytochrome P450 3A4 [2] = biological target: T2, Cytochrome P450 3A4 (Homo sapiens, UniProt P08684); experiment: Drug level assessed as human recombinant CYP3A4 in presence of human P450 oxidoreductase and b5-mediated drug metabolism treated with 10 uM of PF-04981517 by HPLC-MS analysis in presence of NADPH; procedure, shortened: as §1
T2 sequence (P08684 whole entry): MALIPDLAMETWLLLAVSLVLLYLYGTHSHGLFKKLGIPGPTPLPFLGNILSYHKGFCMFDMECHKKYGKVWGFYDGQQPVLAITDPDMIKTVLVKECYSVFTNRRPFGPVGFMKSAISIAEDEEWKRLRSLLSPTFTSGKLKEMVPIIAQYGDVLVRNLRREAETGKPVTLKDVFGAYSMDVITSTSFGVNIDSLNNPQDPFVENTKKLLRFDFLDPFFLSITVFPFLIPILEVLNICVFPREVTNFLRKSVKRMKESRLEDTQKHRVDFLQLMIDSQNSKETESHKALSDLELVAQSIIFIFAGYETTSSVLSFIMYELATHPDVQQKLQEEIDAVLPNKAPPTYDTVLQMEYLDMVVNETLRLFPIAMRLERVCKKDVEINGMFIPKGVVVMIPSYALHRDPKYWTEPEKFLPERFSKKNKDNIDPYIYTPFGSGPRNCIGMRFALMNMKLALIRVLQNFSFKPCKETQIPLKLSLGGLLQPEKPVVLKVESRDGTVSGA

Cytochrome P450 3A4 [3] = biological target: T2, Cytochrome P450 3A4; experiment: Drug level assessed as human recombinant CYP3A4 in presence of human P450 oxidoreductase and b5-mediated drug metabolism treated with 10 uM of PF-04981517 by HPLC-MS analysis in presence of KCN and NADPH; procedure, shortened: as §1
Cytochrome P450 3A5 [4] = biological target: T1, Cytochrome P450 3A5; experiment: Drug level assessed as human recombinant CYP3A5 in presence of human P450 oxidoreductase and b5-mediated drug metabolism treated with 10 uM of PF-04981517 by HPLC-MS analysis in presence of KCN and NADPH; procedure, shortened: as §1
Cytochrome P450 3A5 [5] = biological target: T1, Cytochrome P450 3A5; experiment: Drug metabolism assessed as human recombinant CYP3A5 in presence of human P450 oxidoreductase and b5-mediated compound formation at 10 uM by HPLC-MS analysis in presence of KCN; procedure, shortened: as §1

Drug metabolism (Cytochrome P450 3A5 [1]) | Drug metabolism (Cytochrome P450 3A4 [2]) | Drug metabolism (Cytochrome P450 3A4 [3]) | Drug metabolism (Cytochrome P450 3A5 [4]) | Drug metabolism (Cytochrome P450 3A5 [5]) | Structure (SMILES)
metabolite_detected | metabolite_detected | metabolite_detected | metabolite_detected |  | Cc1ccc(-c2c(-c3nn(C)c4ncnc(N5CC[C@H](N6CCCCC6)C5)c34)cnn2CO)cc1
metabolite_detected | metabolite_detected | metabolite_detected | metabolite_detected |  | Cc1ccc(-c2c(-c3nn(C)c4ncnc(N5CC[C@H]([N+]6=CCCCC6)C5)c34)cnn2C)cc1
 |  |  |  | metabolite_detected | Cc1ccc(-c2c(-c3nn(C)c4ncnc(N5CC[C@H](N)C5)c34)cnn2C)cc1
 |  |  |  | metabolite_detected | Cc1ccc(-c2c(-c3nn(C)c4ncnc(N5CC[C@H](N6CCCCC6=O)C5)c34)cnn2C)cc1
